Results gathered from unrelated publications.
Converted amounts (≈) assume the structure as drawn.
Organism: Candida albicans

Compound	effect on	strain	time	measurement	value
OC(Cn1cncn1)(Cn1cncn1)c1ccc(F)cc1F	microbial killing			MFC	40 µM (≈ 12.3 µg/mL)
NOCC(=O)O	microbial growth	28A		MIC	1000 µg/mL
O=C(NCc1ccc2c(c1)OCO2)c1ccc(Br)cc1F	microbial growth	ATCC10231	72 h	MIC	> 200 µM
Cc1cc(Cc2ccc(Cl)cc2)n(O)c(=O)c1	microbial growth	ATCC90028		MIC80	1.7 µM (≈ 0.424 µg/mL)
CCCCCOc1ccc(-c2cc(-c3ccc(C(=O)N[C@H]4C[C@@H](O)[C@@H](O)NC(=O)[C@@H]5[C@@H](O)[C@@H](C)CN5C(=O)[C@H]([C@H](O)CC(N)=O)NC(=O)[C@H]([C@H](O)[C@@H](O)c5ccc(O)c(OS(=O)(=O)O)c5)NC(=O)[C@@H]5C[C@@H](O)CN5C(=O)[C@H]([C@@H](C)O)NC4=O)cc3)no2)cc1	microbial growth			MIC50	0.01 µg/mL (≈ 0.00787 µM)
Cc1cc(CC2CCCCC2)n(O)c(=O)c1	microbial growth	ATCC90028		MIC80	1.5 µM (≈ 0.332 µg/mL)
C[C@@H]1[C@H](O)[C@@H](C)/C=C/C=C/C=C/C=C/C=C/C=C/C=C/[C@H](O[C@@H]2O[C@H](C)[C@@H](O)[C@H](N)[C@@H]2O)C[C@@H]2O[C@](O)(C[C@@H](O)C[C@@H](O)[C@H](O)CC[C@@H](O)C[C@@H](O)CC(=O)O[C@H]1C)C[C@H](O)[C@H]2C(=O)O	microbial growth	ATCC90028		IC50	0.13 µg/mL (≈ 0.141 µM)
COc1ccccc1Cc1cc(C)cc(=O)n1O	microbial growth	ATCC90028		MIC80	2.7 µM (≈ 0.662 µg/mL)
C=C1C(=O)O[C@@H](CCCCCCCCCCCCC)[C@@H]1C(=O)O	microbial growth	28A		MIC	64 µg/mL
